In the library only some 2.1% were active in any assay of this set; here they are far more common.
LMPTP inh: LMPTP (human) inhibition; P24666; recombinant LMPTP-A, OMFP fluorogenic substrate, fluorescence intensity; inhibition, % at 20 µM; 0.22% of 360,000 active; AID 651560;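 active = compounds that cut the enzyme signal by at least half of the control window in the single-dose screen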;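 note: plate controls were DMSO wells with enzyme plus substrate for no effect and substrate without enzyme for full effect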
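Material: LMPTP-A; amount: 0.625 nM enzyme; doses: single 20 µM dose; times: reaction 50 min, room temperature, dark; technique: fluorescence intensity of OMFP turnover product; benchmarks: no-enzyme and uninhibited controls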
GRK2 inh: human GRK2 inhibition via aptamer displacement. P25098. bead flow cytometry, FAM-aptamer displacement from GRK2. inhibition of aptamer binding, % at 10 µM. 0.59% of 330,000 active. AID 488847;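 active = inhibition of aptamer binding above 40%, roughly 3 SD of noise, on plates passing a quality check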;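 note: median bead fluorescence of bound FAM aptamer so fluorescent compounds give negative values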
SUMO1-SIM PPI: modulators of human SUMO1-mediated protein-protein interactions; AID 602429; 0.33% of 360,000 active; inhibition, % at 20 µM; P63165; SUMO1 binding to a labelled peptide, TR-FRET, 1 h; in the data active = inhibition above about 37%
Scp1 inh: blocks human Scp-1 phosphatase activity | Q9GZU7 | Recombinant Scp1, phosphopeptide, malachite green phosphate absorbance | inhibition, % at 20 µM | 0.88% of 340,000 active;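 active = inhibition above about 50% at 20 µM, limit read from the data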;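 note: plate controls were DMSO wells with enzyme for no effect and wells lacking enzyme for full effect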
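Assay system: SCP-1 catalytic fragment, aa 76-261 | Buffer or medium: Tris acetate buffer pH 5.5 with MgCl2 and Tween-20 | Compound: One concentration, 20 µM, with 1.0% DMSO | Also added: Phospho 17-mer peptide substrate | Signal: Absorbance at 630 nm | Incubation: 45 min enzyme reaction at room temperature | Measure: % inhibition of SCP-1 phosphate liberation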
DNMT1 block: blocks human DNA methyltransferase DNMT1 | P26358 | inhibition (reported as % activation of signal), % at 10 µM | 0.83% of 360,000 active | DNMT1 molecular beacon, Hinp1I cleavage, fluorescence | AID 588458; in the data active = inhibition above about 50%
STEP inh: inhibitors of human striatal-enriched phosphatase STEP. 0.25% of 360,000 active. inhibition, % at 20 µM. recombinant STEP, OMFP fluorogenic substrate, fluorescence. AID 588621. P54829;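 active = inhibition at 20 µM, scaled per plate between control wells, above about 37%, limit read from the data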;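 note: 0% = DMSO with enzyme and substrate and 100% = substrate only without enzyme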
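Also added – OMFP at 25 µM · Test system – STEP tyrosine phosphatase · Technique – FITC-channel fluorescence of OMFP product · Schedule – 20 min at room temperature, dark · Evaluation – control-normalized % inhibition with plate pattern correction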
Scp-1 conf: confirmation of human Scp-1 phosphatase inhibitors; inhibition, % at 20 µM; recombinant SCP-1 catalytic domain, phosphate release, malachite green absorbance; shares compounds with Scp1 inh; 61% of 2,500 active;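 note: plate controls were DMSO with enzyme for no effect and buffer wells lacking enzyme for full effect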
Scp-1 MG ctr: colorimetric interference in Scp-1 counter-screen. shares compounds with Scp1 inh. Colorimetric interference counterscreen, malachite green absorbance 630 nm. apparent inhibition (interference), % at 20 µM. 2,500 tested, under 10 active. AID 540313;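 note: compounds added after enzyme reaction finished so only phosphate colour detection is probed; plate controls were DMSO wells with completed Scp-1 reaction for no effect and substrate wells lacking enzyme for full effect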
Scp-1 Tm shift: binds human Scp-1, shifting its melting temperature; shares compounds with Scp1 inh; Recombinant SCP1, Sypro Orange thermal shift Tm; thermal shift relative to vanadate control, % at 40 µM; 25% of 1,500 active; AID 540329;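 active = substances whose mean melting-temperature shift, as a percentage of the reference inhibitor's shift, reaches about 5.3%, limit read from the data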;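 note: 0% = Tm of DMSO wells and 100% = Tm with sodium orthovanadate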
The depositor's hits bear a star.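 Rule for the calls, unless noted: active = inhibition of at least 30% at 20 µM; inactive = the rest.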

What do the screens show for `COc1ccccc1-n1c(SCC(=O)N2CCCCC2)nc2cccnc21`?
LMPTP inh: -1; GRK2 inh: 1; SUMO1-SIM PPI: -4; Scp1 inh: 95*; DNMT1 block: 1; STEP inh: -3; Scp-1 conf: -21; Scp-1 MG ctr: -15

Results for CCCCN(C(=O)c1ccc(Cl)c(S(=O)(=O)N2CCOCC2)c1)c1c(N)n(CCC)c(=O)[nH]c1=O ?
LMPTP inh: -2; GRK2 inh: 1; SUMO1-SIM PPI: 1; Scp1 inh: 58*; DNMT1 block: 7; STEP inh: -2; Scp-1 conf: -3; Scp-1 MG ctr: -11

What do the screens show for `Cc1cc(/C=c2\sc3nc4ccccc4n3c2=O)c(C)n1-c1ccc(C(=O)O)cc1`?
LMPTP inh: 4; SUMO1-SIM PPI: 25; Scp1 inh: 20; DNMT1 block: 43; STEP inh: 6

What do the screens show for `Cc1ccc(S(=O)(=O)N2CCN(C(=O)/C=C/c3ccco3)CC2)cc1`?
LMPTP inh: 3; GRK2 inh: 20; SUMO1-SIM PPI: -8; Scp1 inh: 71*; DNMT1 block: 38; STEP inh: 3; Scp-1 conf: 71*; Scp-1 MG ctr: -4; Scp-1 Tm shift: -4

How did CC1CC2C3CCC4=CC(=O)CCC4(C)C3CCC2(C)C1(O)C(=O)CO (stereo not given) do in these assays?
LMPTP inh: -1; SUMO1-SIM PPI: -6; Scp1 inh: 59*; DNMT1 block: 12; STEP inh: -3; Scp-1 conf: -23; Scp-1 MG ctr: -19

What do the screens show for `CC[n+]1c(/C=C/Nc2ccccc2)oc2ccccc21`?
LMPTP inh: 1; GRK2 inh: 0; SUMO1-SIM PPI: -10; Scp1 inh: 99*; DNMT1 block: 7; STEP inh: -1; Scp-1 conf: -13; Scp-1 MG ctr: -19

What do the screens show for `CCc1c(C)nc2cc(-c3cccc(Br)c3)[nH]n2c1=O`?
LMPTP inh: 1; GRK2 inh: 0; SUMO1-SIM PPI: 12; Scp1 inh: 93*; DNMT1 block: 2; STEP inh: 22; Scp-1 conf: 62*; Scp-1 MG ctr: -12; Scp-1 Tm shift: -4

What do the screens show for `Cn1cnc(C(=O)N2CCN(c3ccccc3)CC2)c1C(=O)N1CCN(c2ccccc2)CC1`?
LMPTP inh: -2; GRK2 inh: 0; SUMO1-SIM PPI: 1; Scp1 inh: 96*; DNMT1 block: 8; STEP inh: -1; Scp-1 conf: 84*; Scp-1 MG ctr: -16; Scp-1 Tm shift: -12

Results for COC(=O)[C@H](CC(C)C)NC(=O)NCCC1=CCCCC1 ?
LMPTP inh: 0; GRK2 inh: 0; SUMO1-SIM PPI: 11; Scp1 inh: 85*; DNMT1 block: 5; STEP inh: 0; Scp-1 conf: -11; Scp-1 MG ctr: -11

How did CCCCNC(=O)c1c(N)[nH]c(C(=O)c2ccccc2)c1-c1ccc(Cl)cc1 do in these assays?
LMPTP inh: -1; SUMO1-SIM PPI: 0

How did O=C(OC1CCOC1=O)c1ccc(Cl)c(S(=O)(=O)N2CCOCC2)c1 (stereo not given) do in these assays?
LMPTP inh: 5; GRK2 inh: 16; SUMO1-SIM PPI: 10; Scp1 inh: 53*; DNMT1 block: 25; STEP inh: 15; Scp-1 conf: 27; Scp-1 MG ctr: -19

What do the screens show for `Cc1csc2c(=O)sc(NC(=O)c3ccc(F)cc3)nc12`?
LMPTP inh: -2; GRK2 inh: 0; SUMO1-SIM PPI: 4; Scp1 inh: 0; DNMT1 block: 8; STEP inh: 0

How did COC(=O)Cn1c(=NC(=O)c2nc3ccccc3s2)sc2cc(S(N)(=O)=O)ccc21 do in these assays?
LMPTP inh: 28; GRK2 inh: 0; SUMO1-SIM PPI: 3; Scp1 inh: 64*; DNMT1 block: 14; STEP inh: 0; Scp-1 conf: 52*; Scp-1 MG ctr: -15; Scp-1 Tm shift: 0

How did CC(=O)Nc1cc2c(c(Cl)c1Cl)-c1ccccc1C2=O do in these assays?
LMPTP inh: 23; SUMO1-SIM PPI: 37; Scp1 inh: 80*; DNMT1 block: 17; STEP inh: 6; Scp-1 conf: -15; Scp-1 MG ctr: -13

What do the screens show for `O=C1NC(=S)SC1=Cc1ccccc1Br`?
LMPTP inh: 2; SUMO1-SIM PPI: 11; Scp1 inh: -5; DNMT1 block: 4; STEP inh: -1

Results for CN(C)CCN1CCN(C2CN(Cc3ccc([N+](=O)[O-])cc3)S(=O)(=O)C2)CC1 (stereo not given) ?
LMPTP inh: 45; SUMO1-SIM PPI: -28; DNMT1 block: 19; STEP inh: 7

Results for NS(=O)(=O)c1ccc(CCNC(=O)c2ccc(Cl)s2)cc1 ?
LMPTP inh: 0; GRK2 inh: 1; SUMO1-SIM PPI: -1; Scp1 inh: -5; DNMT1 block: 1; STEP inh: -1

How did CN(C)c1ccc(C=C2SC(=S)NC2=O)cc1 do in these assays?
LMPTP inh: -6; SUMO1-SIM PPI: -50; Scp1 inh: -15; DNMT1 block: 0; STEP inh: -13

Results for CCN1C(=NCCOC)N[C@@H](c2cccc(C(F)(F)F)c2)C(C(=O)OC)=C1C ?
LMPTP inh: -2; GRK2 inh: 0; SUMO1-SIM PPI: -2; Scp1 inh: 56*; DNMT1 block: 2; STEP inh: 2; Scp-1 conf: 5; Scp-1 MG ctr: -9

What do the screens show for `C#Cc1cccc(Nc2nc(NCc3ccccc3OC)nc3ccsc23)c1`?
LMPTP inh: 12; SUMO1-SIM PPI: -4; DNMT1 block: -13; STEP inh: 0

Results for CCOc1ccc(CCN2C(=S)N([C@@H](CC(C)C)CN3CCCC3CN3C(=S)NC[C@@H]3CC(C)C)C[C@@H]2CC(C)C)cc1 (stereo not given in full) ?
LMPTP inh: 2; SUMO1-SIM PPI: 2; Scp1 inh: 21; DNMT1 block: 4; STEP inh: 4
